Reference: ChEMBL document CHEMBL4130484, “Identification and optimization of novel 6-acylamino-2-aminoquinolines as potent Hsp90 C-terminal inhibitors” (Eur J Med Chem, 2017)
Values after ≈ are worked out from the molar mass of the structure shown. Active and inactive are the calls of the source. No cut-off for these calls is given here.

How the values were obtained:
MCF7 [1] = experiment: Antiproliferative activity against human MCF7 cells incubated for 72 hrs by MTT assay; assay type: functional, cell-based; conditions: MCF7, 72 h
Method in brief: (§1)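 MTT antiproliferation assay in MCF7 and SKBr3 breast cancer cells; IC50 determined.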

SK-BR-3 = experiment: Antiproliferative activity against human SKBR3 cells incubated for 72 hrs by MTT assay; assay type: functional, cell-based; conditions: SK-BR-3, 72 h; method in brief: as §1
[2] = Distribution coefficient, log D of the compound at pH 7.4; assay type: physicochemical; conditions: octanol/water
Method in brief: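 Log D at pH 7.4 measured on a PULSE platform.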

[3] = Intrinsic aqueous solubility of the compound; assay type: physicochemical
Method in brief: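 Intrinsic aqueous solubility determined on a Gemini Profiler instrument.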

[4] = Permeability coefficient of the compound at pH 7.4 by double-sink PAMPA; assay type: ADME; conditions: read-out: permeability
Method in brief: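 Double-sink PAMPA at pH 7.4 on a PAMPA Explorer instrument; Pe reported as mean ± SD, n = 3.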

[5] = biological target: T1, Heat shock protein HSP90 (Homo sapiens) (UniProt P07900+P08238); experiment: Inhibition of HSP90 C-terminal in human MCF7 cells assessed as reduction in Akt protein expression incubated for 24 hrs by Western blot method; assay type: cell-based
Method in brief: (§2)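 MCF7 cells incubated 24 h with various concentrations, then client protein levels read by Western blot. β-Actin served as loading control. AT13387 (1.0 µM), an N-terminal Hsp90 inhibitor, was the positive control.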

[6] = biological target: T1, Heat shock protein HSP90 (Homo sapiens); experiment: Inhibition of HSP90 C-terminal in human MCF7 cells assessed as reduction in ERK protein expression incubated for 24 hrs by Western blot method; assay type: cell-based; method in brief: as §2
[7] = biological target: T1, Heat shock protein HSP90 (Homo sapiens); experiment: Inhibition of HSP90 C-terminal in human MCF7 cells assessed as reduction in CDK6 protein expression incubated for 24 hrs by Western blot method; assay type: cell-based; method in brief: as §2
MCF7 [8] = experiment: Induction of heat shock response in human MCF7 cells assessed as effect on HSP90 protein expression at 1 to 10 uM incubated for 24 hrs by Western blot method; assay type: cell-based; conditions: mcf7, 24 h; method in brief: as §2
MCF7 [9] = experiment: Induction of heat shock response in human MCF7 cells assessed as effect on HSP70 protein expression at 1 to 10 uM incubated for 24 hrs by Western blot method; assay type: cell-based; conditions: mcf7, 24 h; method in brief: as §2
MCF7 [10] = experiment: Inhibition of cell migration in human MCF7 cells incubated for 24 hrs by wound healing assay; assay type: functional, cell-based
Method in brief: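 Wound healing in MCF7 cells: the monolayer was scratched with a 200 µL sterile pipette tip, treated 24 h at various concentrations, then imaged.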

4T1 [11] = experiment: Antitumor activity against mouse 4T1 cells implanted in BALB/c mouse assessed as inhibition of tumor growth at 10 mg/kg/day, ip for 2 weeks measured every 2 days; assay type: functional; conditions: 4T1, ip, read-out: TGI
Method in brief: (§3)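 BALB/c mice bearing 4T1 breast tumors were dosed ip daily for 2 weeks with vehicle, 10 or 30 mg/kg, starting once mean tumor volume reached 50 mm³. Tumor diameters were measured every two days; TGI derived.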

4T1 [12] = experiment: Antitumor activity against mouse 4T1 cells implanted in BALB/c mouse assessed as inhibition of tumor growth at 30 mg/kg/day, ip for 2 weeks measured every 2 days; assay type: functional; conditions: 4T1, ip, read-out: TGI; method in brief: as §3
4T1 [13] = experiment: Antitumor activity against mouse 4T1 cells implanted in BALB/c mouse assessed as inhibition of lung metastasis at 10 mg/kg/day, ip for 2 weeks measured every 2 days by H and E staining; assay type: functional, organism-based
Method in brief: (§4)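 4T1 tumor-bearing BALB/c mice were dosed ip daily for 2 weeks with vehicle, 10 or 30 mg/kg, starting at mean tumor volume 50 mm³. Lung tissue was then examined for metastasis.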

4T1 [14] = experiment: Antitumor activity against mouse 4T1 cells implanted in BALB/c mouse assessed as inhibition of lung metastasis at 30 mg/kg/day, ip for 2 weeks measured every 2 days by H and E staining; assay type: functional, organism-based; method in brief: as §4
Mus musculus [15] = experiment: Toxicity in BALB/c mouse implanted with mouse 4T1 cells assessed as induction of body weight loss at 10 mg/kg/day, ip for 2 weeks measured every 2 days; assay type: organism-based; conditions: in vivo
Method in brief: (§5)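 4T1 tumor-bearing BALB/c mice were given vehicle, 10 or 30 mg/kg ip daily for 2 weeks from mean tumor volume 50 mm³. Body weight was monitored during treatment.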

Mus musculus [16] = experiment: Toxicity in BALB/c mouse implanted with mouse 4T1 cells assessed as induction of body weight loss at 30 mg/kg/day, ip for 2 weeks measured every 2 days; assay type: organism-based; conditions: in vivo; method in brief: as §5
MCF7 [17] = experiment: Induction of apoptosis in human MCF7 cells assessed as viable cells level at 2.5 uM incubated for 24 hrs by Annexin V-FITC and propidium iodide staining based flow cytometry (reference value: 93.37%); assay type: functional
MCF7 [18] = experiment: Induction of apoptosis in human MCF7 cells assessed as early apoptotic cells level at 2.5 uM incubated for 24 hrs by Annexin V-FITC and propidium iodide staining based flow cytometry (reference value: 1.93%); assay type: functional
MCF7 [19] = experiment: Induction of apoptosis in human MCF7 cells assessed as late apoptotic cells level at 2.5 uM incubated for 24 hrs by Annexin V-FITC and propidium iodide staining based flow cytometry (reference value: 4.19%); assay type: functional
MCF7 [20] = experiment: Induction of apoptosis in human MCF7 cells assessed as necrotic cells level at 2.5 uM incubated for 24 hrs by Annexin V-FITC and propidium iodide staining based flow cytometry (reference value: 0.51%); assay type: functional
MCF7 [21] = experiment: Induction of apoptosis in human MCF7 cells assessed as viable cells level at 5 uM incubated for 24 hrs by Annexin V-FITC and propidium iodide staining based flow cytometry (reference value: 93.37%); assay type: functional
MCF7 [22] = experiment: Induction of apoptosis in human MCF7 cells assessed as early apoptotic cells level at 5 uM incubated for 24 hrs by Annexin V-FITC and propidium iodide staining based flow cytometry (reference value: 1.93%); assay type: functional
MCF7 [23] = experiment: Induction of apoptosis in human MCF7 cells assessed as late apoptotic cells level at 5 uM incubated for 24 hrs by Annexin V-FITC and propidium iodide staining based flow cytometry (reference value: 4.19%); assay type: functional
MCF7 [24] = experiment: Induction of apoptosis in human MCF7 cells assessed as necrotic cells level at 5 uM incubated for 24 hrs by Annexin V-FITC and propidium iodide staining based flow cytometry (reference value: 0.51%); assay type: functional
MCF7 [25] = experiment: Induction of apoptosis in human MCF7 cells assessed as viable cells level at 10 uM incubated for 24 hrs by Annexin V-FITC and propidium iodide staining based flow cytometry (reference value: 93.37%); assay type: functional
MCF7 [26] = experiment: Induction of apoptosis in human MCF7 cells assessed as early apoptotic cells level at 10 uM incubated for 24 hrs by Annexin V-FITC and propidium iodide staining based flow cytometry (reference value: 1.93%); assay type: functional
MCF7 [27] = experiment: Induction of apoptosis in human MCF7 cells assessed as late apoptotic cells level at 10 uM incubated for 24 hrs by Annexin V-FITC and propidium iodide staining based flow cytometry (reference value: 4.19%); assay type: functional
MCF7 [28] = experiment: Induction of apoptosis in human MCF7 cells assessed as necrotic cells level at 10 uM incubated for 24 hrs by Annexin V-FITC and propidium iodide staining based flow cytometry (reference value: 0.51%); assay type: functional

- IC50 (MCF7 [1]): 1.19 µM
- IC50 (SK-BR-3): 1.8 µM
- logD [2]: 2.72
- solubility [3]: 70.8 µg/mL (≈ 155 µM)
- Papp [4]: 47.3 ×10⁻⁶ cm/s
- inhibition [5]: Dose-dependent effect
- inhibition [6]: Dose-dependent effect
- inhibition [7]: Dose-dependent effect
SMILES: Cc1cc(NCCN2CCCCC2)nc2ccc(NC(=O)c3ccc(Cl)c(Cl)c3)cc12
- Activity (MCF7 [8]): Non-Toxic
- Activity (MCF7 [9]): Non-Toxic
- inhibition (MCF7 [10]): Dose-dependent effect
- inhibition in vivo at 10 mg/kg/day (4T1 [11]): 26%
- inhibition in vivo at 30 mg/kg/day (4T1 [12]): 47%
- inhibition (4T1 [13]): Active
- inhibition (4T1 [14]): Active
- Activity (Mus musculus [15]): Non-Toxic
- Activity (Mus musculus [16]): Non-Toxic
- Activity (MCF7 [17]): 93.3%
- Activity (MCF7 [18]): 1.57%
- Activity (MCF7 [19]): 4.33%
- Activity (MCF7 [20]): 0.8%
- Activity (MCF7 [21]): 78.86%
- Activity (MCF7 [22]): 5.21%
- Activity (MCF7 [23]): 12.8%
- Activity (MCF7 [24]): 3.13%
- Activity (MCF7 [25]): 42.69%
- Activity (MCF7 [26]): 20.22%
- Activity (MCF7 [27]): 31.59%
- Activity (MCF7 [28]): 5.5%
